In test [1] the target is NAD-dependent protein deacetylase sirtuin-3, mitochondrial (Homo sapiens, UniProt Q9NTG7). The test can be described thus: Inhibition of N-terminal His-tagged recombinant human SIRT-3 expressed in Escherichia coli using Fluor-de-Lys-SIRT1 as substrate after 15 mins by fluorescence assay.
The target of test [2] is T1, NAD-dependent protein deacetylase sirtuin-2 (Homo sapiens, UniProt Q8IXJ6).
T1 sequence (Q8IXJ6 whole entry): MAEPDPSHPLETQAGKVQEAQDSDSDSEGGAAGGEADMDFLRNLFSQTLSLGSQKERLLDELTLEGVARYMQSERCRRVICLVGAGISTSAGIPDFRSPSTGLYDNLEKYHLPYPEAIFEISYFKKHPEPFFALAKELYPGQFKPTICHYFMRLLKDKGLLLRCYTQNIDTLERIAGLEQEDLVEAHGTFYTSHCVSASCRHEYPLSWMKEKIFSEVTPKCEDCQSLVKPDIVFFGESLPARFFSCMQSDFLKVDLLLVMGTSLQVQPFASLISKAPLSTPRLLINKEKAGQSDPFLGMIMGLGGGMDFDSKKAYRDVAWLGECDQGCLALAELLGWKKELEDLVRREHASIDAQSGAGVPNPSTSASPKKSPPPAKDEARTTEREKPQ
The test can be described thus: Inhibition of N-terminal His-tagged recombinant human SIRT-2 expressed in Escherichia coli using Fluor-de-Lys-SIRT1 as substrate after 15 mins by fluorescence assay.

Test [3] deals with T2, NAD-dependent protein deacetylase sirtuin-1 (Homo sapiens) (UniProt Q96EB6).
T2 sequence (whole entry): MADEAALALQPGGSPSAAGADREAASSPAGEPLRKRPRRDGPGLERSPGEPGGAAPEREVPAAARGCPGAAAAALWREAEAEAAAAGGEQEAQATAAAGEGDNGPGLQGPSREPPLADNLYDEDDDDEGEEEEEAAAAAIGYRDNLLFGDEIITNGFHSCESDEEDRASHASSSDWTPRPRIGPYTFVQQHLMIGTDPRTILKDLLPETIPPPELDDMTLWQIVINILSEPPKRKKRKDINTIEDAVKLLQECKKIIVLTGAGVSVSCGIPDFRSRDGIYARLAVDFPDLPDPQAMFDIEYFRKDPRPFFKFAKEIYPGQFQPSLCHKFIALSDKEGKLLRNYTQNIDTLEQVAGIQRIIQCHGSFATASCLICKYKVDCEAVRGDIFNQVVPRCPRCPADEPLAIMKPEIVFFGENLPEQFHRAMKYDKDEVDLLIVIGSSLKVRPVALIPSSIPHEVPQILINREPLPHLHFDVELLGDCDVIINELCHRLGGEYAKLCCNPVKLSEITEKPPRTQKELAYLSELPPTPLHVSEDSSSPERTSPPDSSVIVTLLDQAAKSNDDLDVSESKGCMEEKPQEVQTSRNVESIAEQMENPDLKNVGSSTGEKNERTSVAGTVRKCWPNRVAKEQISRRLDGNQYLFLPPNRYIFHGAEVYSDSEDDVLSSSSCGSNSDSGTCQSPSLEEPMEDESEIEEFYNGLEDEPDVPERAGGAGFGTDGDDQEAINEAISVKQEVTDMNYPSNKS
The test can be described thus: Inhibition of SIRT1 in human Hs683 cells assessed as increase of histone H4 acetylation at 2 uM after 8 hrs by Western blotting method relative to control. In kind it is cell-based. In general terms: In western blotting, separated proteins are transferred to a membrane and probed.

For test [4], the target named is T3, NAD-dependent protein deacetylase sirtuin-2 (Homo sapiens) (UniProt Q8IXJ6).
T3 sequence (whole entry): T1 sequence (Q8IXJ6 whole entry)
Put plainly: Inhibition of SIRT2 in human Hs683 cells assessed as increase of alpha-tubulin acetylation at 2 uM after 8 hrs by Western blotting method relative to control. The class given is cell-based.

For test [5], the target named is T2, NAD-dependent protein deacetylase sirtuin-1 (Homo sapiens). Put plainly: Inhibition of SIRT1 in human U373 cells assessed as increase of histone H4 acetylation at 2 uM after 8 hrs by Western blotting method relative to control. The class given is cell-based.
In test [6] the test system is Hs 683. Put plainly: Cell cycle arrest in human Hs683 cells assessed as accumulation at sub-G1 phase at 2 uM after 24 to 48 hrs by propidium iodide staining-based flow cytometry. The class given is functional. The method in brief:
(§1)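 Cells were exposed to compound at the IC50 for each line from the 72 h MTT assay, or to a reference HDAC inhibitor at 2 μM. Cell cycle distribution was analyzed after 24 and 48 h. Results are mean ± SD of three independent experiments, with p values against control cells.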
Background: Flow cytometry measures light scatter and fluorescence of single cells or particles in a stream.

Test [7] relates to Hs 683. The test can be described thus: Cell cycle arrest in human Hs683 cells assessed as accumulation at G1 phase at 2 uM after 24 to 48 hrs by propidium iodide staining-based flow cytometry. In kind it is functional. The method in brief:
as §1

The subject of test [8] is U-373MG ATCC. The test can be described thus: Cell cycle arrest in human U373 cells assessed as accumulation at sub-G1 phase at 2 uM after 24 to 48 hrs by propidium iodide staining-based flow cytometry. The class given is functional. The method in brief:
as §1

The target in test [9] is T3, NAD-dependent protein deacetylase sirtuin-2 (Homo sapiens). Put plainly: Inhibition of SIRT2 in human U373 cells assessed as increase of alpha-tubulin acetylation at 2 uM after 8 hrs by Western blotting method relative to control. The class given is cell-based.

The source made the active and inactive calls. The rule behind the calls is not given here.

NAD-dependent protein deacetylase sirtuin-3, mitochondrial, sequence (Q9NTG7 whole entry): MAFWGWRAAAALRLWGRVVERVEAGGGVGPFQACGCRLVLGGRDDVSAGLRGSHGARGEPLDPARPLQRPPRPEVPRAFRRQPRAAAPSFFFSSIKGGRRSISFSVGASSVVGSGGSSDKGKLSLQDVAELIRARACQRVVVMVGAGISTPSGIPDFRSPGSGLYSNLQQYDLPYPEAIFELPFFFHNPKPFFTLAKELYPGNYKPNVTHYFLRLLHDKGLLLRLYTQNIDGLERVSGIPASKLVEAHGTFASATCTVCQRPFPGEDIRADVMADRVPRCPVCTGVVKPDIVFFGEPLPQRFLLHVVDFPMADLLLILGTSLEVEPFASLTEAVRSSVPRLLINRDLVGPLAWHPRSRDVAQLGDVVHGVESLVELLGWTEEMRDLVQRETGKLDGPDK

A word on the IC50: it is the point on the concentration scale where inhibition reaches its midpoint. In the case of `Cc1ccc(C(=O)Nc2ccc(S(=O)(=O)O)c3cc(S(=O)(=O)O)cc(S(=O)(=O)O)c23)cc1NC(=O)c1cccc(NC(=O)Nc2cccc(C(=O)Nc3cc(C(=O)Nc4ccc(S(=O)(=O)O)c5cc(S(=O)(=O)O)cc(S(=O)(=O)O)c45)ccc3C)c2)c1` [SURAMIN], the half-inhibitory concentration (IC50) in test [1] is > 200 µM; in [2] it was 13 µM.

On to `O=C(CCCCCCC(=O)Nc1ccccc1)NO`, for which the fold change (FC) in test [3] was determined as 12.6; in test [4] it was 18.7; in [5], 7.9; in test [9], 18.6. Besides, the result in [6], in test [7] and in [8] was Active.

(Values after ChEMBL document CHEMBL4052637, “Discovery and Characterization of R/S-N-3-Cyanophenyl-N'-(6-tert-butoxycarbonylamino-3,4-dihydro-2,2-dimethyl-2H-1-benzopyran-4-yl)urea, a New Histone Deacetylase Class III Inhibitor Exerting Antiproliferative Activity against Cancer Cell Lines” (J Med Chem, 2017).)
